From ChEMBL document CHEMBL1772972, “Differential gene expression in rat vascular smooth muscle cells following treatment with coptisine exerts a selective antiproliferative effect” (2011)
Calls of active or inactive are those of the source. The rule behind the calls is not given here.

Assays:
[1] = Growth inhibition against human SKN cells after 72 hrs by MTT assay; type: functional
Summary of the method: (§1)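 Cells were seeded in 24-well plates (SKN 1 × 10^4, G-402 2 × 10^4 cells/well) and cultured for 24 h. Alkaloid was then added, for 72 h with SKN or 48 h with G-402, and the medium was renewed. MTT was added (SKN 400 μg/mL, G-402 200 μg/mL) for 4 h, formazan was solubilized in SDS, and A570 was read. Growth % was corrected for time-0 absorbance relative to control, with 3 wells per point, and GI50 was derived from the concentration–growth data.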

[2] = Growth inhibition against rat VSMC after 72 hrs by MTT assay; type: functional
Summary of the method: (§2)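 Cells are seeded at 1 × 10^4/well in 24-well plates and cultured 24 h. Alkaloid is then added at increasing concentrations for 72 h. Medium is renewed and MTT added at 1 mg/mL for 4 h. Formazan is dissolved in SDS and A570 read. Growth % = (treated − time 0)/(control − time 0). GI50 is taken from the curves. Data are mean ± SE of 3 wells. Primary VSMCs come from aortas of 10-week male Sprague-Dawley rats, used at passages 5–15.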

A10 [3] = experiment: Down regulation of Prim2 mRNA expression in rat A10 cells at 30 uM after 24 hrs by quantitative RT-PCR analysis; type: functional, cell-based
Summary of the method: (§3)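 A10 rat aortic smooth muscle cells were seeded at 6 × 10^4 cells/well in 6-well plates and exposed to 30 μM alkaloid for 24 h at 37 °C in 5% CO2. The cells were then harvested and target mRNA levels were quantified by quantitative RT-PCR.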

[4] = Growth inhibition against human RKN cells after 48 hrs by MTT assay; type: functional
Summary of the method: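 RKN human ovarian leiomyosarcoma cells are seeded at 2 × 10^4/well in 24-well plates and cultured 24 h. Alkaloid is then added at increasing concentrations for 48 h. Medium is renewed and MTT added at 200 μg/mL for 4 h. Formazan is dissolved in SDS and A570 read. Growth % is calculated relative to time-0 and untreated absorbances. GI50 is taken from the curves. Data are mean ± SE of 3 wells.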

G-402 = experiment: Growth inhibition against human G402 cells after 48 hrs by MTT assay; type: functional; settings: G-402, 48 h; summary of the method: as §1
A10 [5] = experiment: Downregulation of Scd2 mRNA expression in rat A10 cells at 30 uM after 24 hrs by quantitative RT-PCR analysis; type: functional, cell-based; summary of the method: as §3
A10 [6] = experiment: Upregulation of Rgc32 mRNA expression in rat A10 cells at 3 to 30 uM […] by quantitative RT-PCR analysis; type: functional, cell-based
Summary of the method: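 A10 cells were plated at 6.0 × 10^4 cells/well in 6-well plates. They were treated across a concentration series for 24 h, or for 1, 3, 6, 12 or 24 h in a time course. Rgc32 mRNA was then measured by quantitative RT-PCR. Results are mean ± SD of 3 wells, compared against untreated control.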

A10 [7] = experiment: Downregulation of Impk mRNA expression in rat A10 cells at 30 uM after 24 hrs by quantitative RT-PCR analysis; type: functional, cell-based; summary of the method: as §3
[8] = Antiproliferative activity against rat VSMC assessed as cell growth inhibition; type: functional; summary of the method: as §2
A10 [9] = experiment: Growth inhibition against rat A10 cells after 72 hrs by MTT assay; type: functional; settings: A10, 72 h
[10] = Upregulation of Rgc32 mRNA expression in rat 3Y1 cells at 3 to 30 uM after 24 hrs by quantitative RT-PCR analysis; type: functional, cell-based
A10 [11] = experiment: Upregulation of Gadd45a mRNA expression in rat A10 cells at 30 uM after 6 hrs by quantitative RT-PCR analysis; type: functional, cell-based
[12] = Growth inhibition against mouse BC3H1 cells after 72 hrs by MTT assay; type: functional; settings: BC3H-1, 72 h; summary of the method: as §2
A10 [13] = experiment: Upregulation of Rgc32 mRNA expression in rat A10 cells at 3 uM after 24 hrs by quantitative RT-PCR analysis; type: functional, cell-based
A10 [14] = experiment: Cell cycle arrest in Rgc32 overexpressing rat A10 cells assessed as accumulation at G2/M phase; type: functional, cell-based
A10 [15] = experiment: Upregulation of in Gadd45a mRNA expression in rat A10 cells at 3 uM after 24 hrs by quantitative RT-PCR analysis; type: functional, cell-based
[16] = Upregulation of Gadd45a mRNA expression in rat 3Y1 cells at 30 uM after 24 hrs by quantitative RT-PCR analysis; type: functional, cell-based
A10 [17] = experiment: Upregulation of Gadd45a mRNA expression in rat A10 cells at 30 uM after 3 hrs by quantitative RT-PCR analysis; type: functional, cell-based
A10 [18] = experiment: Upregulation of Gadd45a mRNA expression in rat A10 cells at 30 uM after 24 hrs by quantitative RT-PCR analysis relative to control; type: functional
A10 [19] = experiment: Upregulation of Rgc32 mRNA expression in rat A10 cells at 3 to 30 uM after 24 hrs by quantitative RT-PCR analysis; type: functional, cell-based
A10 [20] = experiment: Cell cycle arrest in Gadd45a overexpressing rat A10 cells assessed as accumulation at G2/M phase; type: functional, cell-based
A10 [21] = experiment: Upregulation of Rgc32 mRNA expression in rat A10 cells at 30 uM after 24 hrs by quantitative RT-PCR analysis relative to control; type: functional
A10 [22] = experiment: Upregulation of p53 mRNA expression in rat A10 cells at 3 to 30 uM after 24 hrs by quantitative RT-PCR analysis; type: functional, cell-based
A10 [23] = experiment: Upregulation of p21 mRNA expression in rat A10 cells at 3 to 30 uM after 24 hrs by quantitative RT-PCR analysis; type: functional, cell-based
A10 [24] = experiment: Upregulation of Ogfrl1 mRNA expression in rat A10 cells at 30 uM after 24 hrs by quantitative RT-PCR analysis; type: functional, cell-based; summary of the method: as §3
A10 [25] = experiment: Upregulation of Jak2 mRNA expression in rat A10 cells at 30 uM after 24 hrs by quantitative RT-PCR analysis; type: functional, cell-based; summary of the method: as §3
A10 [26] = experiment: Upregulation of Calm1 mRNA expression in rat A10 cells at 30 uM after 24 hrs by quantitative RT-PCR analysis; type: functional, cell-based; summary of the method: as §3

Compound | GI50 [1] [µM] | GI50 [2] [µM] | Activity (A10 [3]) | GI50 [4] [µM] | GI50 (G-402) [µM] | Activity (A10 [5]) | Activity (A10 [6]) | Activity (A10 [7]) | GI50 [8] [µM] | GI50 (A10 [9]) [µM] | other results
COc1ccc2cc3[n+](cc2c1OC)CCc1cc2c(cc1-3)OCO2 [BERBERINE CHLORIDE] | 15.9 | 95.1 | Active | 49.6 | 11.9 | Active | inactive | Active | 95.1 | 102 | –
[Cl-].c1c2c(cc3c1OCO3)-c1cc3ccc4c(c3c[n+]1CC2)OCO4 [COPTISINE CHLORIDE] | 11.8 | 3.35 | Active | 33 | 19.1 | Active | inactive | Active | 3.3 | 4.49 | Activity [10]: inactive; Activity (A10 [11]): inactive; GI50 [12]: 105 µM; Activity (A10 [13]): inactive; Activity (A10 [14]): Active; Activity (A10 [15]): inactive; fold change (FC) [16]: 1.5; Activity (A10 [17]): Active; fold change (FC) (A10 [18]): 8; Activity (A10 [19]): Active; Activity (A10 [20]): Active; fold change (FC) (A10 [21]): 3.5; Activity (A10 [22]): inactive; Activity (A10 [23]): Active
COc1cc2c(cc1OC)-c1cc3ccc(OC)c(OC)c3c[n+]1CC2 [PALMATINE CHLORIDE] | 57.4 | – | Active | – | 83.1 | Active | inactive | Active | – | – | Activity (A10 [24]): Active; Activity (A10 [25]): Active; Activity (A10 [26]): Active
